What was measured:
HCT-116 = assay: Cytotoxicity against human HCT116 cells after 72 hrs by MTT assay; format: functional, cell-based; conditions: HCT-116, 72 h
Summary of the method: (§1)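 Cells in RPMI-1640 were exposed to compound for 72 h, then given MTT and incubated a further 4 h at 37 °C. Formazan was dissolved in DMSO and absorbance read at 570 and 630 nm. Triplicate wells per point across three independent experiments. IC50 (50% inhibition of viability) was taken from concentration-response curves by linear regression, as the mean of three determinations.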

SGC-7901 (human) = assay: Cytotoxicity against human SGC7901 cells after 72 hrs by MTT assay; conditions: SGC-7901, 72 h
DU-145 (human) = assay: Cytotoxicity against human DU145 cells after 72 hrs by MTT assay; conditions: DU-145, 72 h
HeLa = assay: Cytotoxicity against human HeLa cells after 72 hrs by MTT assay; format: functional, cell-based; summary of the method: as §1
K562 = assay: Cytotoxicity against human K562 cells after 72 hrs by MTT assay; format: functional, cell-based; conditions: K562, 72 h; summary of the method: as §1

| Structure (SMILES) | IC50 (HCT-116) | IC50 (SGC-7901 (human)) | IC50 (DU-145 (human)) | IC50 (HeLa) | IC50 (K562) |
| --- | --- | --- | --- | --- | --- |
| CCCNC(=S)N/N=C1\CC(c2ccc(O)cc2)Oc2cc(O)ccc21 (stereo not given) | 54 µM | 74.7 µM | 31.2 µM | 40.2 µM | 31 µM |
| CC(C)NC(=S)N/N=C1\CC(c2ccc(O)cc2)Oc2cc(O)ccc21 (stereo not given) | 38.2 µM | 60.4 µM | 35.2 µM | 68.1 µM | 21.3 µM |
| CCCCNC(=S)N/N=C1\CC(c2ccc(O)cc2)Oc2cc(O)ccc21 (stereo not given) | 49.3 µM | 57.7 µM | 50.8 µM | > 100 µM | 17 µM |
| CC(C)(C)NC(=S)N/N=C1\CC(c2ccc(O)cc2)Oc2cc(O)ccc21 (stereo not given) | 25.9 µM | 42.9 µM | 31 µM | 50 µM | 8.9 µM |
| CCCN(CCC)C(=S)N/N=C1\CC(c2ccc(O)cc2)Oc2cc(O)ccc21 (stereo not given) | 41.9 µM | 62.1 µM | 32.2 µM | 75.3 µM | 12.4 µM |
| Oc1ccc(C2C/C(=N\NC(=S)N3CCCC3)c3ccc(O)cc3O2)cc1 (stereo not given) | 52.3 µM | 51.7 µM | 37 µM | 65.2 µM | 17.3 µM |
| Oc1ccc(C2C/C(=N\NC(=S)N3CCCCC3)c3ccc(O)cc3O2)cc1 (stereo not given) | 50.9 µM | 55.3 µM | 40 µM | 74.4 µM | 13.7 µM |
| Oc1ccc(C2C/C(=N\NC(=S)N3CCNCC3)c3ccc(O)cc3O2)cc1 (stereo not given) | 79.4 µM | > 100 µM | 22.5 µM | > 100 µM | 26.2 µM |
| CN1CCN(C(=S)N/N=C2\CC(c3ccc(O)cc3)Oc3cc(O)ccc32)CC1 (stereo not given) | 60.4 µM | 98.8 µM | 10.1 µM | 65.8 µM | 23.1 µM |
| Oc1ccc(C2C/C(=N\NC(=S)N3CCOCC3)c3ccc(O)cc3O2)cc1 (stereo not given) | 63.5 µM | 84.5 µM | 52.2 µM | 76.3 µM | 29.4 µM |
| O=c1[nH]cc(F)c(=O)[nH]1 [FLUOROURACIL] | 1.93 µM | 2.19 µM | 2.95 µM | 9.7 µM | 45.4 µM |
| O=C1C[C@@H](c2ccc(O)cc2)Oc2cc(O)ccc21 [LIQUIRTIGENIN] | 37.2 µM | > 100 µM | 92.4 µM | > 100 µM | > 100 µM |

Source: ChEMBL document CHEMBL1208677, “Synthesis and antitumor activity of liquiritigenin thiosemicarbazone derivatives” (Eur J Med Chem, 2010)
